Source: PubChem
Most compounds without a hit are left out; they make up all but 3.1% or so of the library.
MBD2 inh: blocks human MBD2 binding to methylated DNA. TR-FRET, MBD2 binding to methylated oligonucleotide. inhibition, % at 4.4 µM. Q9UBB5. 370,000 tested, 0.31% active; in the data active means inhibition above about 13%
UHRF1 MBD2 ctr: human UHRF1 methylated DNA binding inhibitors; inhibition, % at 4.4 µM; AID 687016; Q96T88; 370,000 tested, 0.75% active; UHRF1 binding to methylated oligo, TR-FRET; in the data active means inhibition above about 21%;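 further: UHRF1 SRA domain binding a hemimethylated CpG hairpin DNA probe; 0% = median of test compound wells and 100% = reference inhibitor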
rCAG binder: molecules binding r(CAG) RNA repeats; AID 651821; inhibition, % at 3 µM; r(CAG) RNA repeat, TO-PRO-1 dye displacement fluorescence; 370,000 tested, 1.3% active;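 active means inhibition above the plate cutoff, the mean of all test compounds on that plate plus 3 SD, cut at about 35% in these data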;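 further: 0% = DMSO alone and 100% = 100 µM mitoxantrone as full dye displacement; higher means more dye released from RNA so lower well fluorescence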
CSN deneddyl inh: blocks human CSN-mediated cullin deneddylation | Purified CSN, SCF-Nedd8-OG deneddylation, fluorescence polarization | inhibition, % at 12.5 µM | 360,000 tested, 0.38% active | AID 651999;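 active means pattern-corrected inhibition above about 35%, with an unprinted fluorescence ratio check between 0.5 and 1.5, limit read from the data, passing the limit was not always enough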;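 further: 0% = enzyme with substrate and 100% = substrate without enzyme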
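Schedule: reaction 90 min, room temperature / Assay system: HEK293T-derived human Csn5 enzyme / Input: Csn5 at 0.24 nM final / Measure: inhibition of Csn5 cleavage, % / Control set: substrate-only high control, full reaction low control / Technique: fluorescence polarization of the substrate / Buffer or medium: Tris/NaCl/DTT buffer, pH 7.5 / Reagent: SCFSkp2-Nedd8OG substrate at 10 nM final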
LEDGF integ inh: blocks HIV-1 LEDGF/p75-dependent DNA integration; inhibition, % at 3.7 µM; TR-FRET IN-LEDGF/p75 DNA integration, Eu/Cy5; 370,000 tested, 0.64% active;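 active means inhibition above the screen-wide mean plus 3 SD, cut at about 13% in these data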;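 further: signal is the Cy5 over europium emission ratio at 671 and 618 nm; 0% = plate median of compound wells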
ATG4B inh: ATG4B (human) cysteine protease inhibition; inhibition, % at 8.33 µM; 340,000 tested, 0.51% active; Q9Y4P1; AID 504462; ATG4B cleavage of LC3-PLA2, NBD-HPC fluorescence, 1 h; in the data active means inhibition above about 40%
Target sequence (Q9Y4P1 whole entry, looked up): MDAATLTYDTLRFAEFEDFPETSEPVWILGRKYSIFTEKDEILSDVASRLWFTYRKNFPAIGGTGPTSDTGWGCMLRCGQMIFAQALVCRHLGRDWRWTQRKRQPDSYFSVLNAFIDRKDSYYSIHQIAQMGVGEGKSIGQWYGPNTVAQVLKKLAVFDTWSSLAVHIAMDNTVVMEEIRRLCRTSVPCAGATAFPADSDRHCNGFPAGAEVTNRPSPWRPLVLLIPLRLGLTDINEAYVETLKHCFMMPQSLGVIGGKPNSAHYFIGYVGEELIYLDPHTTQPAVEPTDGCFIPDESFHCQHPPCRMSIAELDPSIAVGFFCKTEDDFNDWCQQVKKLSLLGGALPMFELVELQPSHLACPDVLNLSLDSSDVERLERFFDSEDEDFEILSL
Active calls of the source: *.

CC1CCC2(CC1)CCN(CCCOC(=O)NCc1ccc(Cl)cc1)C2=O (stereo unspecified) was read as MBD2 inh -3, UHRF1 MBD2 ctr -1, rCAG binder 0 and LEDGF integ inh 5.
Screening Cc1ccc(N2C(=O)CC(Cc3cc(C)cc(C)c3)C2=O)cc1 (stereo unspecified) returned MBD2 inh 11, UHRF1 MBD2 ctr 24*, rCAG binder -7, CSN deneddyl inh -8, LEDGF integ inh -5 and ATG4B inh -41.
For COc1cc(S(=O)(=O)N(Cc2cccnc2)Cc2cccc(OC)c2OC)ccc1-n1cnnn1 the results were MBD2 inh 4, UHRF1 MBD2 ctr 23*, rCAG binder -5, CSN deneddyl inh 0, LEDGF integ inh -4 and ATG4B inh -4.
`CCCCOc1ccc(C(=O)Nc2ccc(OCC(=O)N3CCOCC3)cc2)cc1` gave MBD2 inh -2, UHRF1 MBD2 ctr 1, rCAG binder -6, CSN deneddyl inh -1, LEDGF integ inh 1 and ATG4B inh -13.
Screening COc1cc(NS(=O)(=O)c2ccc(C)cc2)c2ncccc2c1 returned MBD2 inh -2, UHRF1 MBD2 ctr 0, rCAG binder 2, CSN deneddyl inh 2, LEDGF integ inh -26 and ATG4B inh -9.
For CCN(CC)C(=O)CC[C@@H]1CC[C@]2(CCCN(Cc3cccnc3)C2)O1 the results were MBD2 inh 1, UHRF1 MBD2 ctr -1, rCAG binder 2 and LEDGF integ inh -2.
For O=C(NC1CCCCN(Cc2cccc(C(F)(F)F)c2)C1=O)c1ccc(F)c(F)c1 (stereo unspecified) the results were MBD2 inh 1, UHRF1 MBD2 ctr 2, rCAG binder -3 and LEDGF integ inh 5.
`Oc1ccc(N=Nc2cccc(Cl)c2)cc1C=Nc1ccc(N2CCOCC2)cc1` gave MBD2 inh 3, UHRF1 MBD2 ctr 2, rCAG binder 5, CSN deneddyl inh 7, LEDGF integ inh 13 and ATG4B inh 13.
CCCC#Cc1ccc2c(c1)O[C@H](CN(C)C(=O)CC1CC1)[C@H](C)CN([C@@H](C)CO)S2(=O)=O was read as MBD2 inh 11, UHRF1 MBD2 ctr 24*, rCAG binder 3, CSN deneddyl inh -4 and LEDGF integ inh -4.
For COc1ccc(NC(=O)c2cc3c(C)nn(-c4ccccc4)c3s2)cc1 the results were MBD2 inh 6, UHRF1 MBD2 ctr 4, rCAG binder 16 and LEDGF integ inh -1.
Screening O=c1[nH][nH]c2cc(=O)n(-c3ccc(Cl)cc3)nc12 returned MBD2 inh -14, UHRF1 MBD2 ctr -9, rCAG binder 43*, CSN deneddyl inh -3, LEDGF integ inh 7 and ATG4B inh -1.
Screening c1ccc(CCNc2nc3ccccc3s2)cc1 returned MBD2 inh 5, UHRF1 MBD2 ctr 21*, rCAG binder -2, CSN deneddyl inh 1, LEDGF integ inh 0 and ATG4B inh 0.
`Cc1cc(C(=O)CCC(=O)N(C)CC(=O)Nc2ccccc2Br)c(C)s1` gave MBD2 inh 4, UHRF1 MBD2 ctr 7, rCAG binder 3, CSN deneddyl inh 54*, LEDGF integ inh 1 and ATG4B inh 0.
For Cc1ccn2c(Cc3ccccc3)c(-c3ccccc3)nc2c1 the results were MBD2 inh 8, UHRF1 MBD2 ctr 21*, rCAG binder 3, CSN deneddyl inh 5 and LEDGF integ inh 2.
For COc1cccc2c1[C@H](/C=C/c1ccccc1)[C@@H]([C@H](O)CO)OC2 the results were MBD2 inh 2, UHRF1 MBD2 ctr -1, rCAG binder 2 and LEDGF integ inh -2.
COc1ccccc1CNc1ccc([N+](=O)[O-])cc1C was read as MBD2 inh 0, UHRF1 MBD2 ctr 48*, rCAG binder -1, CSN deneddyl inh 1, LEDGF integ inh 2 and ATG4B inh -3.
For COc1cccc(-n2nc3c(-n4ncc(C#N)c4N)nnc(C)c3c2C)c1 the results were MBD2 inh -4, UHRF1 MBD2 ctr 3, rCAG binder 0, CSN deneddyl inh 58*, LEDGF integ inh -1 and ATG4B inh -10.
For O=C1/C(=C\c2ccc(-c3ccccc3Cl)o2)SC(=S)N1CC1CCCO1 (stereo unspecified) the results were MBD2 inh 2, UHRF1 MBD2 ctr 5, rCAG binder 5, CSN deneddyl inh 7, LEDGF integ inh 2 and ATG4B inh -4.
Cc1c(NC(=O)c2ccc(Cl)nc2)cccc1-c1nc2cccnc2s1 was read as MBD2 inh 10, UHRF1 MBD2 ctr 22*, rCAG binder 1, CSN deneddyl inh -3, LEDGF integ inh 3 and ATG4B inh -1.
`CN(CCOC(=O)c1cc2ccccc2o1)C1CN(Cc2cn(Cc3ccccc3F)nn2)S(=O)(=O)C1` (stereo unspecified) gave MBD2 inh 0, UHRF1 MBD2 ctr 1, rCAG binder -1 and LEDGF integ inh 0.
COc1cccc(C2c3c(oc4ccccc4c3=O)C(=O)N2CCCN2CCOCC2)c1OC (stereo unspecified) was read as MBD2 inh -5, UHRF1 MBD2 ctr 50*, rCAG binder -1, CSN deneddyl inh -3, LEDGF integ inh 4 and ATG4B inh 7.
COc1ccccc1C(=O)NC1CCCCN(Cc2cccc(Cl)c2)C1=O (stereo unspecified) was read as MBD2 inh 1, UHRF1 MBD2 ctr -3, rCAG binder 1 and LEDGF integ inh -2.
Cc1cc(NS(=O)(=O)c2ccc(NC(=O)COc3ccc(Cl)cc3)cc2)no1 was read as MBD2 inh -2, UHRF1 MBD2 ctr -3, rCAG binder 19, CSN deneddyl inh -1, LEDGF integ inh 3 and ATG4B inh -6.
CC(C)CNC(=O)C1CSCCS(=O)(=O)N1Cc1ccc(F)cc1 (stereo unspecified) was read as MBD2 inh 0, UHRF1 MBD2 ctr -2, rCAG binder -2 and LEDGF integ inh 3.
For Cc1noc(NS(=O)(=O)c2ccc(NC(=O)/C=C/c3ccc(C(C)C)cc3)cc2)c1C the results were MBD2 inh -3, UHRF1 MBD2 ctr -2, rCAG binder 85*, CSN deneddyl inh 0, LEDGF integ inh 6 and ATG4B inh -8.
For COC(=O)C1=C(C)N=c2s/c(=C/c3ccoc3)c(=O)n2C1c1ccccc1 (stereo unspecified) the results were CSN deneddyl inh 58* and ATG4B inh 1.
Cc1ccc(Cn2ccsc2=NC(=O)COC(=O)c2ccc(O)cc2O)cc1 was read as MBD2 inh -4, UHRF1 MBD2 ctr -1, rCAG binder 5, CSN deneddyl inh 1, LEDGF integ inh -4 and ATG4B inh -9.
C=CCN1C(=O)[C@@H](CC(=O)NCCCN2CCCC2=O)[C@]2(C(=O)OCC)CCCCC/C=C/12 was read as MBD2 inh -3, UHRF1 MBD2 ctr -1, rCAG binder 1 and LEDGF integ inh -2.
